# In ChEMBL document CHEMBL1126931, “Synthesis of 20-hydroxy-, 20-amino-, and 20-nitro-14-hydroxy-21-nor-5 beta,14 beta-pregnane C-3 glycosides and related derivatives: structure-activity relationships of pregnanes that bind to the digitalis receptor” (J Med Chem, 1993):
# Biological target: Sodium/potassium-transporting ATPase
# Test: Inhibition of [3H]- ouabain binding to digitalis receptor
# Assay type: protein-complex assay, Cavia porcellus
# Summary of the method: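 Radioligand binding to the digitalis receptor recognition site of heart muscle, read as displacement of [3H]ouabain.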
row,Structure (SMILES),IC50
1,CC1O[C@@H](O[C@H]2CC[C@@]3(C)[C@H](CC[C@@H]4[C@@H]3CC[C@]3(C)[C@@H](C[N+](=O)[O-])CC[C@]43O)C2)C(O)[C@@H](O)[C@H]1O (stereo partly specified),12 nM
2,CC1O[C@@H](O[C@H]2CC[C@@]3(C)[C@H](CC[C@@H]4[C@@H]3CC[C@]3(C)[C@@H](C(=O)O)CC[C@]43O)C2)C[C@@H](O)[C@@H]1O (stereo partly specified),36000 nM
3,CC1O[C@@H](O[C@H]2CC[C@@]3(C)[C@H](CC[C@@H]4[C@@H]3CC[C@]3(C)[C@@H](CN)CC[C@]43O)C2)C(O)[C@@H](O)[C@H]1O (stereo partly specified),99 nM
4,C[C@H]1O[C@@H](O[C@H]2CC[C@@]3(C)[C@H](CC[C@@H]4[C@@H]3CC[C@]3(C)[C@@H](CN)CC[C@]43O)C2)C[C@@H](O)[C@@H]1O,270 nM
5,CC1O[C@@H](O[C@H]2CC[C@@]3(C)[C@H](CC[C@@H]4[C@@H]3CC[C@]3(C)[C@@H](CO)CC[C@]43O)C2)C(O)[C@@H](O)[C@H]1O (stereo partly specified),360 nM
6,CC1O[C@@H](O[C@H]2CC[C@@]3(C)[C@H](CC[C@@H]4[C@@H]3CC[C@]3(C)[C@@H](CC[N+](=O)[O-])CC[C@]43O)C2)C(O)[C@@H](O)[C@H]1O (stereo partly specified),45 nM
7,CC1O[C@@H](O[C@H]2CC[C@@]3(C)[C@H](CC[C@@H]4[C@@H]3CC[C@]3(C)[C@@H](C[N+](=O)[O-])CC[C@]43O)C2)C[C@@H](O)[C@@H]1O (stereo partly specified),88 nM
8,COC(=O)[C@H]1CC[C@]2(O)[C@@H]3CC[C@@H]4C[C@@H](O[C@H]5C[C@@H](O)[C@H](O)C(C)O5)CC[C@]4(C)[C@H]3CC[C@]12C (stereo partly specified),15000 nM
9,CC1O[C@@H](O[C@H]2CC[C@@]3(C)[C@H](CC[C@@H]4[C@@H]3CC[C@]3(C)[C@@H](CO)CC[C@]43O)C2)C[C@@H](O)[C@@H]1O (stereo partly specified),610 nM
10,C[C@H]1O[C@@H](O[C@H]2[C@@H](O)C[C@H](O[C@H]3[C@@H](O)C[C@H](O[C@H]4CC[C@@]5(C)[C@H](CC[C@@H]6[C@@H]5CC[C@]5(C)[C@@H](C7=CC(=O)OC7)CC[C@]65O)C4)O[C@@H]3C)O[C@@H]2C)C[C@H](O)[C@@H]1O [DIGITOXIN],8 nM
11,C[C@H]1O[C@H](O[C@H]2CC[C@@]3(C)[C@H](CC[C@@H]4[C@@H]3CC[C@]3(C)[C@@H](C(=O)CO)CC[C@]43O)C2)[C@H](O)[C@H](O)[C@H]1O,1070 nM
